From PubChem
PAFAH1B2 FP inh: PAFAH1B2 enzyme inhibitors, primary screen, biochemical, fluorescence polarization, human; AID 492953, 2010; actives 1.2% (n = 340,000); recombinant PAFAH1B2, FP-rhodamine activity probe; inhibition, % at 3.39 µM; Platelet-activating factor acetylhydrolase IB subunit alpha2 (Homo sapiens), P68402;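 active = inhibition above the mean of all tested compounds plus 3 SD, cut at about 24% in these data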;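 note: 0% = enzyme with DMSO and 100% = wells lacking PAFAH1B2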
PAFAH1B3 inh: PAFAH1B3 enzyme inhibitors, primary screen, biochemical, fluorescence polarization, human | recombinant PAFAH1B3, FP-rhodamine probe | AID 492972, 2010 | actives 0.28% (n = 340,000) | inhibition, % at 3.39 µM | Platelet-activating factor acetylhydrolase IB subunit alpha1 (Homo sapiens), Q15102;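 active = inhibition above the screen-wide average of all tested compounds plus 3 SD, cut at about 25% in these data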;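 note: 0% = enzyme with DMSO only and 100% = wells lacking PAFAH1B3 protein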
IMP-1 inh: IMP-1 metallo-beta-lactamase inhibitors, primary screen, biochemical, epi-absorbance readout, Pseudomonas aeruginosa enzyme; metallo-beta-lactamase IMP-1 (Pseudomonas aeruginosa); purified IMP-1, nitrocefin hydrolysis, epi-absorbance fluorescence; inhibition, % at 5.6 µM; actives 0.45% (n = 290,000); AID 1556, 2009;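 active = inhibition above the mean plus 3 SD of all compounds in the same screening run, cut at about 4.5% in these data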;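 note: 0% = IMP-1 with DMSO and 100% = DMSO wells lacking enzyme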
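Material – recombinant IMP-1 enzyme, purified · Amount – IMP-1 0.2 nM before substrate addition · Medium – HEPES buffer pH 7.1 with ZnSO4 and Brij 35 · Timing – 25 °C, 15 min preincubation, 25 min reaction · Measured by – plate fluorescence quenching by hydrolysis product, ex 480/em 530 nm · Read-out – percent enzyme inhibition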
VIM-2 inhibitor: VIM-2 metallo-beta-lactamase inhibitors, primary screen, biochemical, epi-absorbance readout, Pseudomonas aeruginosa enzyme | inhibition, % at 5.6 µM | actives 0.89% (n = 290,000) | purified VIM-2, nitrocefin hydrolysis, epi-absorbance fluorescence;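 active = inhibition above the mean of all tested compounds plus 3 SD, cutoff set per screening run, cut at about 7.5% in these data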;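 note: red hydrolysis product quenches plate fluorescence so inhibitors raise well fluorescence; 0% = enzyme with DMSO and 100% = DMSO without enzyme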
PAFAH2 FP inh: PAFAH2 enzyme inhibitors, primary screen, biochemical, fluorescence polarization, human; Platelet-activating factor acetylhydrolase 2, cytoplasmic (Homo sapiens), Q99487; recombinant PAFAH2, FP-rhodamine activity probe; inhibition, % at 3.39 µM; actives 0.99% (n = 340,000); AID 492956, 2010;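 active = inhibition above the mean over all tested compounds plus 3 SD, cut at about 30% in these data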;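 note: inhibitors block probe labeling of enzyme so polarization drops; 0% = enzyme with DMSO and 100% = wells lacking PAFAH2 protein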
pPAFAH FP inh: pPAFAH enzyme inhibitors, primary screen, biochemical, fluorescence polarization, human. Platelet-activating factor acetylhydrolase (Homo sapiens), Q13093. recombinant pPAFAH, FP-rhodamine probe fluorescence polarization. inhibition, % at 3.39 µM. actives 1.5% (n = 330,000);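 active = inhibition above the mean inhibition across the screen plus 3 SD, cut at about 25% in these data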;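 note: inhibitors block binding of the rhodamine activity-based probe so polarization drops; 0% = enzyme with DMSO and 100% = wells lacking pPAFAH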
Target sequence (Q13093 whole entry, looked up): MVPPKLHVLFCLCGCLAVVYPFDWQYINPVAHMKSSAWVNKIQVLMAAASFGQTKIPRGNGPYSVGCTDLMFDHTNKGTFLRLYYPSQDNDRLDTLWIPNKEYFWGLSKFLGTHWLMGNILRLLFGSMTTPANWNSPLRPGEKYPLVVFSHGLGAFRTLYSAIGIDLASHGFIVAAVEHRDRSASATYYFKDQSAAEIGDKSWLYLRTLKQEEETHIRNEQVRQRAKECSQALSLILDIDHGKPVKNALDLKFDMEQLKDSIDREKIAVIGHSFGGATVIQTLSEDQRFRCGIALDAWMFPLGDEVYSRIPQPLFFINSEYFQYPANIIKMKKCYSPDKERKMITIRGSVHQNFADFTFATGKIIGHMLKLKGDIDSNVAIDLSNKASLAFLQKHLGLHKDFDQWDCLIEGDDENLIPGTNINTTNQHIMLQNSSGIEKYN
Numbers without * were called inactive; x = no result given. A selection: hits, their analogues and other compounds. The true share with any hit is near 3.6%.

SMILES	PAFAH1B2 FP inh	PAFAH1B3 inh	IMP-1 inh	VIM-2 inhibitor	PAFAH2 FP inh	pPAFAH FP inh
COc1ccc(C)cc1NC(=O)CSc1nnc2ccc(-c3cccnc3)nn12	3	-2	x	x	0	-3
Cc1ccc2sc(NNC(=O)c3cc(=O)c4ccccc4o3)nc2c1C	9	15	-3	-3	6	15
CCc1ccc(-c2nc(SCC(=O)N(CC)C3CCS(=O)(=O)C3)n[nH]2)cc1 (configuration not stated)	6	2	x	x	-5	-2
OCCN(CCO)c1ccc(C(c2ccccc2Cl)c2ccc(N(CCO)CCO)cc2Cl)c(Cl)c1	9	20	-2	-2	22	25*
CCN(C(=O)COc1cc(=O)n(CC)c2ccccc12)c1cccc(Cl)c1	6	1	-1	-1	15	27*
NC(=O)c1ccccc1NC(=O)c1cccc(C(=O)Nc2ccccc2C(N)=O)n1	x	x	x	x	x	2
Cc1ccc(-c2cc3c(nn2)-c2ccccc2C3=O)cc1	2	4	-1	-1	6	7
Cn1cc(C(=O)N/N=C/c2c(O)ccc3ccccc23)ccc1=O	13	6	0	-2	11	19
Cc1nc2ccccc2c(=O)n1N(c1ccccc1)c1ccccc1	2	-2	0	1	1	5
OC(COC1CCCCC1)CN1CCCCC1 (configuration not stated)	-1	5	-7	-3	-5	0
O=C(Nc1ccc(-c2nc3ccccc3[nH]2)cc1)c1ccc2c(c1)OCO2	3	-11	28*	0	3	-8
O=S(=O)(c1ccccc1)c1cnn(-c2ccccc2)c1-c1ccc(F)cc1	28*	6	-1	2	2	-3
CC(=O)OCCN1C(=O)c2cccc3cc([N+](=O)[O-])cc(c23)C1=O	x	x	x	x	x	4
Cc1cc(C(=O)CN2c3cccc4cccc(c34)S2(=O)=O)c(C)n1C	3	-1	x	x	6	14
Cc1cc(-c2nn(C)c(=O)c3ccccc23)cc(C)c1O	4	10	-1	9.2*	1	5
C/C(=N\Nc1ccc(Cl)c(C(=O)O)c1)c1cccs1	11	10	-1	2	8	14
CCC(=O)Nc1ccc(C(=O)CSc2nnc(-c3ccccc3F)n2C2CC2)cc1	9	0	5.5*	2	7	7
CCC(CC)COC(=O)C1=C(C)NC(=O)NC1c1ccc(N(C)C)cc1 (configuration not stated)	28*	4	-3	-1	4	15
COc1ccc(N(C(=O)c2cnccn2)C(C(=O)NC2CCCCC2)c2cc(OC)c(OC)c(OC)c2)cc1 (configuration not stated)	1	-3	-1	-1	-3	2
O=C(O)c1cccc2cc(-c3ccccc3)oc(=O)c12	2	7	4.8*	5	5	4
FC(F)(F)c1cccc(Cc2noc(CN(Cc3ccccn3)CC3CCCO3)n2)c1 (configuration not stated)	3	2	-4	1	-7	33*
CCC1CCC(C(=O)NNC(=O)c2cc(-c3ccco3)[nH]n2)CC1 (configuration not stated)	2	2	-6	-1	7	31*
CN1CC=C2C(C#N)=C(N)C(C#N)(C#N)[C@H](c3ccoc3)[C@H]2C1	14	20	-3	2	28	32*
Cc1ccc2nc(Nc3ccc(F)cc3)c3nncn3c2c1	0	5	7.6*	1	-4	6
CCCn1c(SCC(=O)N2CCCCC2)nc2c1c(=O)n(C)c(=O)n2C	1	2	0	1	3	-3
SMILES	PAFAH1B2 FP inh	PAFAH1B3 inh	IMP-1 inh	VIM-2 inhibitor	PAFAH2 FP inh	pPAFAH FP inh
Cc1[nH]c(-c2ccccn2)nc(=S)c1Cl	-5	3	-1	4	10	7
O=c1oc(CCCO)cc2ccc(/C=C/c3cccc([N+](=O)[O-])c3)cc12	-17	-27	x	x	-28	-8
O=C(COC(=O)Cc1ccccc1F)Nc1ccccc1[N+](=O)[O-]	8	14	x	x	8	7
CCCC(=O)C1=C(O)C(C(=O)OC)C(C)(C)CC1=Nc1ccc(N)cc1 (configuration not stated)	0	0	-3	0	0	1
Clc1nc(-c2cccnc2)nc2scc(-c3ccccc3)c12	-4	9	0	-2	-11	0
Cc1nn(CC(=O)NC2CCS(=O)(=O)C2)c(C)c1[N+](=O)[O-] (configuration not stated)	5	14	x	x	-6	1
Cc1nc(CS(=O)(=O)c2ccc(Cl)cc2)sc1C(=O)O	25*	7	-1	-1	21	-4
COc1cc2c(cc1OC)-c1c(OC)c(OC)cc3ccnc(c13)C2=O	-1	1	-6	9.0*	1	23
O=C(OCc1nnc(-c2ccc(Cl)cc2)o1)c1ccc(=O)n(Cc2ccccc2)n1	8	11	4.8*	-6	-1	7
CC(C)CC(C(=O)O)N1C(=O)C2C3CC(C2C1=O)C1C(c2ccccc2)c2sc(=O)[nH]c2SC31 (configuration not stated)	40*	-2	1	3	-1	6
COc1cc2ccccc2cc1C(=O)Nc1sc2c(c1C(N)=O)CCN(C(C)C)C2	5	2	7.1*	3	2	1
COc1ccc(/C=N/NC(=O)CN(C)S(=O)(=O)c2ccc(NC(C)=O)cc2)cc1	1	-3	31*	-2	-2	1
COc1ccc(S(=O)(=O)N2CCCCCC2)cc1NC(=O)CN(C)Cc1ccc2c(c1)OCO2	-1	-2	x	x	13	0
O=C(N/N=C/c1cc(Br)c(O)c(Br)c1)c1cc2c(ccc3ccccc32)o1	49*	43*	-2	-1	29	x
N#Cc1ccc(-c2ccco2)nc1SCC(=O)c1ccc(Cl)cc1	7	2	-3	-1	1	39*
CCCCCn1c(NC(=O)c2ccco2)c(S(=O)(=O)c2ccc(C)cc2)c2nc3ccccc3nc21	30*	57*	-2	-4	42*	11
O=C(Nc1ccc(N2CCCC2=O)cc1)c1cccc(F)c1	1	6	-1	0	-13	4
Nc1nonc1C(=O)NCCN=Cc1cc(Cc2ccccc2)cc(Br)c1O	10	6	8.7*	-4	3	33*
